Screens (PubChem BioAssay)
Compounds with a hit are over-represented: about 1.7% of the library has one in this group of screens.
HNF4A DNA FP: change in binding of human HNF4 alpha to DNA; AID 1224865; activity change, % at 10 µM; HNF4a-FITC DNA binding, fluorescence polarization, 1 h; P41235; 360,000 compounds, 0.3% hits; in the data active = activity change above about 30%, passing the limit was not always enough
Target sequence (P41235 whole entry, looked up): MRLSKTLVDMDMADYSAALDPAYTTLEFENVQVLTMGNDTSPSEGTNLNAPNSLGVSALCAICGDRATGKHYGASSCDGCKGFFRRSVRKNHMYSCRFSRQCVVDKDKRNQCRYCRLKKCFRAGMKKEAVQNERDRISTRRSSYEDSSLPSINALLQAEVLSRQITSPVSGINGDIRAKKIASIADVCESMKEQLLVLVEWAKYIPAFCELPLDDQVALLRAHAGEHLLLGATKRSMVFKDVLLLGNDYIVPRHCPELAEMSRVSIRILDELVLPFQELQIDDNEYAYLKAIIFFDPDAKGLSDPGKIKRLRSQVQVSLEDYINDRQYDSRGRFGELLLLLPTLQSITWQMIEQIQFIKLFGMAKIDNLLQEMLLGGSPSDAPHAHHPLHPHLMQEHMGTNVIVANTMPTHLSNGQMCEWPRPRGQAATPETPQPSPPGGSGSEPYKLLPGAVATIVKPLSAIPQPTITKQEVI
NR1D1 modulator: modulators of human Rev-erb alpha DNA binding; P20393; Rev-erbα–FITC-DNA binding, fluorescence polarization, 90 min; activity, % at 10 µM; 370,000 compounds, 0.79% hits;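 active = activity above about 14%, limit read from the data; passing the limit was not always enough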;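 also: 0% = DMSO wells with 35 nM protein and 100% = DMSO wells with 750 nM protein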
CSN inh: blocks human CSN-mediated cullin deneddylation; Purified CSN, SCF-Nedd8-OG deneddylation, fluorescence polarization; 360,000 compounds, 0.38% hits; Q92905; AID 651999; inhibition, % at 12.5 µM;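 active = pattern-corrected inhibition above about 35%, with an unprinted fluorescence ratio check between 0.5 and 1.5, limit read from the data, passing the limit was not always enough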;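 also: 0% = enzyme with substrate and 100% = substrate without enzyme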
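assay system = purified human Csn5 enzyme expressed in HEK293T cells | amount = 0.24 nM enzyme | buffer or medium = Tris/NaCl/DTT buffer, pH 7.5 | reagent = 10 nM SCFSkp2-Nedd8OG | compound = one concentration, 12.5 µM, 0.25% DMSO | times = 90 min reaction at room temperature | signal = FP | read-out basis = % inhibition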
TPT1 inh: C. albicans TPT1 enzyme inhibition | inhibition, % at 5 µM | 300,000 compounds, 0.81% hits | recombinant caTPT1, FP RNA substrate dephosphorylation | AID 1962;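 active = inhibition above the mean of all tested compounds plus 3 SD, set per screening campaign, cut at about 24% in these data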;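 also: plate controls were DMSO alone for no effect and ferristatin control at 100 nM for full effect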
Rev-erbA confirm: confirmation of modulators of human Rev-erb alpha DNA binding | AID 1259319 | 3,000 compounds, 61% hits | shares compounds with NR1D1 modulator | activation, % at 25 µM | Rev-erb alpha FITC-DNA binding, fluorescence polarization, 90 min;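 active = activation at or above a set limit, or at least 3 SD above the negative control mean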;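 also: 0% = 35 nM protein with DMSO and 100% = 750 nM protein high control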
RORg DNA counter: affects RORgamma DNA binding in a Rev-erb alpha counter-screen; shares compounds with NR1D1 modulator; purified RORgamma protein-FITC-DNA binding, fluorescence polarization; IC50, µM; 910 compounds, 8% hits; AID 1259320;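 active = Compounds whose fitted half-maximal concentration for disrupting protein-DNA binding is below 10 micromolar; the record names Rev-erb in its text, so the target is in doubt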
Starred values were filed as active, the others as inactive; i = inactive; . = no result given.

SMILES	HNF4A DNA FP	NR1D1 modulator	CSN inh	TPT1 inh	Rev-erbA confirm	others
CCC[C@H]1[C@@H](NC(=O)C2CCOC2)CC[C@@]23CCCN2C(=O)CCC[C@@H]13 (some centres undefined)	.	-2	.	.	.
CN(CC(=O)Nc1ccc(F)cc1)C(=O)CCc1nc2sc3c(c2c(=O)[nH]1)CCCC3	6	16	15	15	.
COc1ccc(CC(=O)OCc2cc3ccc(C)cc3[nH]c2=O)cc1	2	34*	-4	-2	31*
CC(=NN=C(C)c1ccc(O)cc1)c1ccc(O)cc1	1	-1	3	.	.
CCN(CC)S(=O)(=O)c1ccc(F)cc1	3	37*	-4	-4	6
CC(C)(C)S(=O)(=O)/C(C#N)=C/c1cccn1S(=O)(=O)c1ccccc1	-2	17*	-1	.	11*
OCCN1CN(c2ccccc2)C(=S)N(c2ccccc2)C1	.	5	.	.	.
CCN(CC)c1ccc(C(=O)OCc2cc(=O)oc3cc(O)ccc23)cc1	4	33*	7	-7	17*
CCOc1nc(-c2ccc(OC)cc2)ccc1-c1noc(-c2ccncc2)n1	-1	-2	1	.	.
CCCn1c(=S)[nH]c2cc(C(=O)NCc3ccccc3OC)ccc2c1=O	0	36*	0	.	27*
c1ccc(Cc2cnc(N3CCN(Cc4cccc(-c5ccsc5)n4)CC3)nc2)cc1	.	-3	.	.	.
Cc1nc(C(=O)Nc2ccccc2Cl)cc2c1[nH]c1ccccc12	0	21*	7	-3	8
COc1ccc(-n2c(SCC(=O)NC3CCCCC3)nc3ccsc3c2=O)cc1	-2	49*	-6	-3	33*	RORg DNA counter=>40
COc1ccccc1C(=O)Nc1nc2ccc(S(C)(=O)=O)cc2s1	-2	49*	-2	1	31*
Cc1ccc(-c2cc(C(F)(F)F)n3nc(C(=O)Nc4ccon4)cc3n2)cc1C	-1	-3	3	1	.
CCC(=O)Nc1cc(-c2nn(C)c(=O)c3ccccc23)ccc1OC	5	2	-3	-3	.
COc1ccc(C)cc1NC(=O)c1cc2c(=O)n3ccccc3nc2n1C	-1	23*	1	0	55*	RORg DNA counter=>40
CC(=O)OC(C)OC(=O)C(C)c1ccc(-c2ccccc2)c(F)c1 (centres undefined)	.	-3	.	.	.
COc1ccccc1-c1ccc2c(c1)C(C)(Cc1ccc(Cl)cc1)C(=O)N2 (centres undefined)	4	-5	-3	.	.
CCOc1ccc2nc(N/C(N)=N/C(=S)Nc3cccc(C)c3)nc(C)c2c1	2	35*	-2	-1	37*	RORg DNA counter=>40
Cc1cn([C@H]2C[C@H](O)[C@@H](/C=C/C(=O)NCc3ccc4c(c3)OCO4)O2)c(=O)[nH]c1=O	-2	1	6	.	.
CCOC(=O)c1sc(NC(=O)c2ccc(S(=O)(=O)N(C)C)cc2)nc1C	-1	36*	1	-1	38*	RORg DNA counter=>40
CCOC(=O)Cc1csc(NC(=O)COc2ccc(N(C)S(=O)(=O)c3ccc(C)cc3)cc2)n1	-2	8	-4	1	.
Cc1c(Br)ccc(NC(=O)Cn2nc(-c3cccs3)ccc2=O)c1C	-4	50*	11	-5	42*	RORg DNA counter=>40
Cc1ccc(C)c(NC(=O)Nc2ccc3c(c2)OCO3)c1	2	-8	-2	-5	.
SMILES	HNF4A DNA FP	NR1D1 modulator	CSN inh	TPT1 inh	Rev-erbA confirm	others
O=C1NCCN1CCN1CCC(c2cn(-c3ccc(F)cc3)c3ccc(Cl)cc23)CC1	.	-8	.	.	.
COc1ccc(NC(=O)c2cccc(Oc3ccc([N+](=O)[O-])cc3Cl)c2)cc1	2	3	1	0	.
CCOC(=O)C(CN1CCCC1)c1ccccc1 (centres undefined)	2	21*	-4	-7	6
COc1ccc(C(=O)N2CCC[C@@H]2C(=O)N2CCC[C@@H]2C(=O)NCc2ccccc2)cc1F	.	5	.	.	.
COc1ccc(Sc2cccc3c2S(=O)(=O)N(C2CC2)C[C@@H](COCc2ccccc2)O3)cc1OC	.	-2	.	.	.
Cc1ccc(Sc2cnc3ccccc3n2)cc1	0	40*	1	-2	33*	RORg DNA counter=>40
CCOc1ccc2nc(N/C(N)=N/C(=S)Nc3cccc(OC)c3)nc(C)c2c1	8	32*	3	-1	3
O=C(NCc1ccccc1)[C@@H]1CCCN1C(=O)[C@H]1CCCN1C(=O)c1ccc(F)cc1F	.	5	.	.	.
CS(=O)(=O)c1ccc2nc(NC(=O)c3cc(-c4ccccc4)nn3-c3ccccc3)sc2c1	3	42*	4	-4	19*
OCC1OC(Oc2cccc3ccccc23)C(O)C(O)C1O (centres undefined)	1	26*	5	3	-3
COc1cc(OC)cc(-c2c(Sc3ccccc3)c3cc(-c4ccc(OC)c(F)c4)ccc3n2C)c1	3	21*	-6	.	37*	RORg DNA counter=>40
COC(=O)c1cccc(CC2(C)C(=O)Nc3ccc(OC(F)(F)F)cc32)c1 (centres undefined)	-1	18*	1	.	15*
CN(CC(=O)Nc1ccc(Cl)c(C(F)(F)F)c1)C(=O)CCN1C(=O)C2CC=CCC2C1=O (centres undefined)	-2	0	1	-2	.
O=C(COc1ccccc1)Nc1nc2cc3c(cc2s1)OCO3	0	41*	4	-2	15
CC(=O)Nc1ccc(S(=O)(=O)NCC2CCN(C(=O)C(=O)c3cccs3)CC2)cc1	.	-2	.	.	.
N[C@@H](CSCC(=O)O)C(=O)O	.	3	.	.	.
CC(C)(C)OC(=O)NC1CCN(c2nc(-c3ccc(Br)cc3)cs2)CC1	.	-1	.	.	.
O=[N+]([O-])c1ccc2c(c1)Cc1cc(F)ccc1-2	-2	70*	-2	.	61*	RORg DNA counter=>40
CC(C)c1ccc(-c2c(C#N)c(N)nc(SCC(=O)N3CCCCCC3)c2C#N)cc1	.	52*	.	-4	9
CCOC(=O)c1cnc(SCC(=O)N2CCc3ccccc32)nc1N	2	49*	2	0	7
CCC(=O)Nc1ccc(NC(=O)CSc2nc3cc4c(cc3cc2C)CCC4)cc1	-1	16	-1	-1	.
COC(=O)c1sc(C(F)(F)F)c(-c2ccccc2)c1S(=O)(=O)N1CCCC1	-2	24*	2	-2	27*
CC1CC1C(=O)N1CCC(Oc2cccnc2)CC1 (centres undefined)	.	3	.	.	.
COc1cc2cc(C(=O)N3CCc4ccccc4C3)[nH]c2cc1OC	2	28*	2	-5	11
CCOC(=O)c1nc2sc3c(c2c(=O)[nH]1)CCCC3	-1	1	6	-1	.
CC(C)(C)C(=O)c1c(N)[nH]c(C(=O)c2ccccc2)c1-c1ccccc1Br	5	-4	4	.	.
C#CCNC(=O)C[C@H]1C[C@@]2(C(=O)OC)C(=C[C@H](COCc3ccccc3)O[C@@H]2C)N(Cc2ccc3c(c2)OCO3)C1=O	.	11	.	.	.
